SR-BI DiI inh: inhibitors of mouse SR-BI mediated HDL lipid uptake; inhibition, % at 12.5 µM; ldlA[mSR-BI] CHO cells, DiI-HDL uptake fluorescence, 3 h; 320,000 tested, 0.96% active;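 active means mean replicate inhibition of at least 70% and a set share of replicates each scoring 70 or more; inconclusive means meets just one of the two criteria; inactive means fails both criteria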
SR-BI DiI-HDL act: enhances SR-BI lipid uptake from DiI-HDL | CHO ldlA[mSR-BI] cells, DiI-HDL uptake fluorescence, 3 h; 100 = double the neutral-control signal | activation, % at 12.5 µM | 320,000 tested, 0.096% active;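 active means mean replicate activation of at least 60% and every replicate at or above 60%; inconclusive means mean or all-replicate condition met, but not both; inactive means mean below 60% and not all replicates reaching 60%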
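Test system: SR-BI-overexpressing, LDLR-lacking CHO cells; Also added: labelled HDL, 10 µg/mL; Measured by: bottom-read cell fluorescence after medium removal, ex 550/em 595 nm; Timing: 3 h uptake period with compound, 37 °C; Buffer or medium: F12, 0.5% BSA, 25 mM HEPES; Doses: single compound concentration, delivered by pin transfer.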
CAL PDZ FP-1: human CAL PDZ-peptide interaction inhibition | Q9HD26 | purified CAL PDZ, TMR-peptide fluorescence polarization, 1 h | inhibition, % at 20 µM | 330,000 tested, 0.02% active | AID 504414;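 active means highest replicate inhibition of at least 40%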
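Material: tagged CAL PDZ protein CerCALP, purified; buffer or medium: sodium phosphate/NaCl buffer pH 7.4 with TCEP, IgG, Thesit; also added: fluorescent TMR peptide probe; schedule: 1 h incubation at room temperature before polarization reading; technique: fluorescence polarization from S- and P-plane intensities, G-factor corrected; control set: unlabelled peptide and DMSO controls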
dFosB act: activators of mouse delta FosB homodimer; purified delta FosB, TAMRA-CDK5 oligo fluorescence polarization; percent of positive-control signal above neutral wells; activation, % at 25 µM; 340,000 tested, 0.99% active; AID 493131;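 active means mean activation above about 17%, with every replicate also reaching it, limit read from the data, passing the limit was not always enough; inconclusive means only one of the two conditions met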
Target sequence (P13346 whole entry, looked up): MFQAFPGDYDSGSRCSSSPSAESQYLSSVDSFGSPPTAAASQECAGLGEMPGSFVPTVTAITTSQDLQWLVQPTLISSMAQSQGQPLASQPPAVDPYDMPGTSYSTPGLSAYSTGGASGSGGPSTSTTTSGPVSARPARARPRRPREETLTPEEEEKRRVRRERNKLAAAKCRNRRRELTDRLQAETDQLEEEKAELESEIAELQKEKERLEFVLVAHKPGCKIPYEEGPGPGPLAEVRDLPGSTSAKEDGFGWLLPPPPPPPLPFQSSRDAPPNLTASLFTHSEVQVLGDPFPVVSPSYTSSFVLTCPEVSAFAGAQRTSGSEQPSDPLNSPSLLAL
CAL PDZ FP-2: blocks peptide binding to the human CAL PDZ domain. Q9HD26. purified CAL PDZ, TMR-peptide fluorescence polarization, 1 h. inhibition, % at 24.9 µM. 300,000 tested, 0.92% active;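 active means mean inhibition of at least 30% with at least half of replicates also reaching 30%; inconclusive means no clear call, values can overlap the other calls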
A number is an active result; - = inactive; ? = inconclusive; . = no result shown. An excerpt weighted towards active compounds, which were near 2.8% of everything screened.

SMILES	SR-BI DiI inh	SR-BI DiI-HDL act	CAL PDZ FP-1	dFosB act	CAL PDZ FP-2
Cc1ccc(C(=O)Nc2nnc(NC(=S)Nc3ccccc3)s2)cc1	?	-	-	-	-
CC1(C(=O)OCc2cc(=O)n3cc(Br)ccc3n2)CC1(Cl)Cl (centres undefined)	-	-	-	-	-
Cc1sc2nc(SCCN(C)C)n(-c3ccccc3)c(=O)c2c1-c1ccc(F)cc1	-	-	-	22	-
CCN(c1ccccc1)S(=O)(=O)c1cc(CN2C(=O)c3cccnc3C2=O)ccc1OC	-	-	-	-	-
S=C(N/N=C/c1ccc2ncccc2c1)Nc1ccccc1	-	-	-	-	33
CC(C)(C)S(=O)(=O)c1cnc2c(-c3ccsc3)cnn2c1N	-	-	-	-	48
Cc1cccc(/C=N/NC(=O)c2c(-c3ccccc3)noc2C)c1O	102.0	-	-	-	-
COc1ccccc1/C=N\NC(=O)c1c(C)nc2ccc(Cl)cn12	-	-	-	-	-
Cc1onc(-c2ccccc2)c1C(=O)Nc1sc2c(c1C#N)CCC(C)C2 (centres undefined)	72	-	-	-	-
O=c1[nH]c2ccccc2c2nc(-c3cccc(S(=O)(=O)N4CCCC4)c3)nn12	-	-	-	53	-
O=c1c2cc(Br)ccc2[nH]c(=S)n1Cc1cccnc1	-	-	-	43	-
N#CCCN(C(=O)COC(=O)C1CCN(S(=O)(=O)c2ccc3c(c2)OCCO3)CC1)c1ccccc1	-	-	-	-	-
COc1ccccc1C(=O)NCCC(=O)N1CCN(c2cccc(C(F)(F)F)c2)CC1	-	-	-	-	-
O=C1[C@@H]2Cc3c([nH]c4ccccc34)C(c3cccc(Br)c3)N2C(=O)CN1C1CCN(Cc2ccccc2)CC1 (some centres undefined)	-	-	.	66	-
COc1ccc(-c2[nH]c(-c3ccc(SC)cc3)nc2SCC(=O)Nc2nccs2)cc1	87	-	-	-	-
COc1ccc(CCC(=O)NNC(=O)c2cc(Cl)ccc2OC)cc1OC	.	.	-	-	-
O=[N+]([O-])c1ccc(-c2ccc(/C=N/Nc3nc(N4CCCCC4)nc(N4CCCCC4)n3)o2)cc1	?	-	-	-	-
C[C@]12C=CC(=O)C=C1CCC1C2CC[C@@]2(C)C1CCC21OCCO1 (some centres undefined)	-	-	-	-	102
CCN(CC)CC(=O)Nc1ccc2c(c1)N(C(=O)CN(CC)CC)c1ccccc1CC2	-	-	-	-	-
COc1ccc(-n2nc(C(=O)NCC(=O)Nc3cc(Cl)c(OC)cc3OC)c3ccccc3c2=O)cc1	84	-	-	-	-
COc1ccc(C(C)=O)cc1COc1ccc(F)cc1	-	-	-	-	.
O=C(NNS(=O)(=O)c1ccccc1[N+](=O)[O-])c1cccc(Cl)c1	-	-	-	-	-
CCCC(O)(CCN1CCOCC1)c1ccc(Cl)cc1 (centres undefined)	-	-	-	-	41
O=C(N/N=C/c1cc([N+](=O)[O-])ccc1O)c1cccc(N2CCCC2=O)c1	117.0	-	-	-	.
CC(C)(C)CN1CCNC(=O)C1CC(=O)NCCc1ccccc1C(F)(F)F (centres undefined)	-	-	-	-	.
SMILES	SR-BI DiI inh	SR-BI DiI-HDL act	CAL PDZ FP-1	dFosB act	CAL PDZ FP-2
O=C(N/N=C/c1cc([N+](=O)[O-])ccc1N1CCCCCC1)c1ccccn1	80.2	-	-	-	-
O=C(COc1ccc(/C=N/NC(=O)c2ccncc2)cc1)Nc1cccc([N+](=O)[O-])c1	-	-	-	-	-
C[C@H](CO)N1C[C@H](C)[C@@H](CN(C)S(=O)(=O)c2cccs2)Oc2ccc(NC(=O)Cn3cnnn3)cc2C1=O	-	-	-	-	-
COc1ccc(OC)c(NC(=O)CN2C(=O)NC(C)(c3ccc4c(c3)OCCO4)C2=O)c1 (centres undefined)	-	-	-	-	.
Cc1nn(-c2ccccc2)c(C)c1/C=N/NC(=O)c1cc(-c2ccc(Cl)s2)[nH]n1	-	-	-	-	.
Cc1ccc(C(=O)NCC(=O)N(C)CC(=O)Nc2c(Cl)cccc2Cl)s1	-	-	-	-	-
O=C(COC(=O)c1cnccn1)Nc1ncc(C(F)(F)F)cc1Cl	-	-	-	-	55
CN(C)c1ccc(/C=C2/C[N+](C)(C)C/C(=C/c3ccc(N(C)C)cc3)C2=O)cc1	-	-	-	22	-
COc1ccc(OC)c(CN2CCN(C(=O)c3cc4ccccc4cc3O)CC2)c1	-	-	-	-	-
Cn1c(-c2ccc(F)cc2)cnc1NCc1ccccc1F	88	-	-	-	.
NC(=O)C1CCN(c2nc(-c3cccnc3)cs2)CC1	-	-	-	32.7	-
CN(C(=O)CCl)C1CCCc2ccccc21 (centres undefined)	-	-	-	-	.
CCOc1cccc(/C=N/NC(=O)c2ccc3c(c2)OCCO3)c1O	86.6	-	-	-	-
Cc1c(C(=O)N2CCN(S(=O)(=O)c3ccc(F)cc3)CC2)oc2ccccc12	-	-	-	-	-
Nc1cccc(/C=C/c2ccncc2)c1	-	-	-	-	74
O=C(COC(=O)Cc1cccc(C(F)(F)F)c1)Nc1ccc2[nH]c(=O)[nH]c2c1	-	-	-	-	-
COc1ccc2nc(NC(=O)c3ccc(F)cc3)sc2c1	-	-	-	-	-
CCCc1c(C)nc(N2CCN(c3ccccc3OC)CC2)[nH]c1=O	-	-	-	-	55
O=C(c1ccc(S(=O)(=O)NCc2ccco2)cc1)N1CCN(c2ccc(F)cc2)CC1	-	-	-	-	-
Cc1ccc(OCCC(=O)OCC(=O)NC(=O)NC2CCCC2)cc1	-	-	-	-	-
COc1cc(/C=C2\SC(=S)N(CC(=O)Nc3ccc(O)cc3)C2=O)cc(OC)c1OC	-	-	-	18	-
COc1ccc(C2c3[nH]c4ccccc4c3C[C@H]3C(=O)N(C4CCN(Cc5ccccc5)CC4)CC(=O)N23)c(OC)c1 (some centres undefined)	-	-	-	21	-
COc1ccc(CC(NC(C)=O)C(=O)NC2CCN(C(=O)c3ccc([N+](=O)[O-])cc3)CC2)cc1OC (centres undefined)	-	-	-	-	77
O=C(COC(=O)CN1C(=O)c2ccccc2C1=O)Nc1ccc(S(=O)(=O)N2CCCC2)cc1	-	-	.	-	35
COc1ccc(C(C)=O)cc1COC(=O)c1ccc(C)c(S(=O)(=O)N2CCOCC2)c1	70	-	-	-	-
COc1ccc(/[N+]([O-])=C/c2ccco2)cc1	-	-	-	-	-
Cc1cc(Nc2nc3ccccc3nc2Cl)n(-c2ccc([N+](=O)[O-])cc2)n1	79	-	-	-	-
O=C(NC1CCCCC1)c1ccc(CS(=O)(=O)c2ccc(Cl)cc2)o1	-	-	-	-	-
O=c1[nH]c(CSc2nc3ccccc3s2)nc2ccccc12	-	-	-	-	-
Cc1cc(NS(=O)(=O)c2ccc(NC(=O)Nc3cccc(C(F)(F)F)c3)cc2)no1	-	-	-	-	-
